Source: ChEMBL document CHEMBL1137789, “Synthesis, binding, and modeling studies of new cytisine derivatives, as ligands for neuronal nicotinic acetylcholine receptor subtypes” (J Med Chem, 2009)
pKi: −log10 of the molar value.

Key:
Type in all cases: cell membranes
[1] = target: T1, Neuronal acetylcholine receptor; alpha4/beta2 (Rattus norvegicus, UniProt P09483+P12390); experiment: Displacement of (+/-)-[3H]epibatidine from alpha4beta2 nicotinic acetylcholine receptor in rat brain cortex membrane homogenates
T1 sequence (P09483 whole entry): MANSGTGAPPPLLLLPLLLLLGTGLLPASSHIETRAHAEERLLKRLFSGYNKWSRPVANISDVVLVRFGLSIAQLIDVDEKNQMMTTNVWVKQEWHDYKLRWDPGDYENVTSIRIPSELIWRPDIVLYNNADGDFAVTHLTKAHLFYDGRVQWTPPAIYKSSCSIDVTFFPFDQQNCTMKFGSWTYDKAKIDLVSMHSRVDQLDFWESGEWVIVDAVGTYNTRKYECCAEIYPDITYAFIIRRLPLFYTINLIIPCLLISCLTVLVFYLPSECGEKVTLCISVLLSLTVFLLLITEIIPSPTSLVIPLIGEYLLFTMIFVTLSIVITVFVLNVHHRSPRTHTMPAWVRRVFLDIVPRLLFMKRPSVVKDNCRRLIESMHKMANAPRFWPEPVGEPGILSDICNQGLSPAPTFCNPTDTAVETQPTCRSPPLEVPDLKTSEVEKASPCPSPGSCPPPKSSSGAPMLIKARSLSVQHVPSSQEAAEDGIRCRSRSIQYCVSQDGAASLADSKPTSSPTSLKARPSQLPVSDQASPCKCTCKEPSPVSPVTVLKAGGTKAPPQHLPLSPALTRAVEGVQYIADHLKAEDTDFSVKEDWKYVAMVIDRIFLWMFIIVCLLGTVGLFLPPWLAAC
T1 sequence (P12390 whole entry): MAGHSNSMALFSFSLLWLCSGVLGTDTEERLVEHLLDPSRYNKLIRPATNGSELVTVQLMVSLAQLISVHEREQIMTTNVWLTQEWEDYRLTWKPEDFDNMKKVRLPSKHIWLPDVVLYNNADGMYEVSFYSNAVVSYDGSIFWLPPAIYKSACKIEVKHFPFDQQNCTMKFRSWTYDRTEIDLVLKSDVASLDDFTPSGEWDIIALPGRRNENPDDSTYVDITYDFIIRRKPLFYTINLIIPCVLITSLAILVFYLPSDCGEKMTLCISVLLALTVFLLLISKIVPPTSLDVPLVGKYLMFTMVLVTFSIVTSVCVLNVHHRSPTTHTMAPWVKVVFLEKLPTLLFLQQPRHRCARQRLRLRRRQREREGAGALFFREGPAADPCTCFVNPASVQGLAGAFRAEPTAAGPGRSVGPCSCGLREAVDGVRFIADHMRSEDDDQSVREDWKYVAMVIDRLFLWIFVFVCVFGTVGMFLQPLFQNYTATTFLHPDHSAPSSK
Method in brief: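 Compounds (10 pM-10 mM) preincubated 30 min rt, then overnight at 4 °C with 0.005-0.1 nM final [³H]-epibatidine. Nonspecific: 100 nM epibatidine. Filtration, β counting. Ki by LIGAND fit of three independent experiments.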

[2] = target: Neuronal acetylcholine receptor subunit alpha-7 (Rattus norvegicus, UniProt Q05941); experiment: Displacement of [125I]alpha-bungarotoxin from alpha7 nicotinic acetylcholine receptor in rat brain cortex membrane homogenates
Sequence of Neuronal acetylcholine receptor subunit alpha-7 (Q05941 whole entry): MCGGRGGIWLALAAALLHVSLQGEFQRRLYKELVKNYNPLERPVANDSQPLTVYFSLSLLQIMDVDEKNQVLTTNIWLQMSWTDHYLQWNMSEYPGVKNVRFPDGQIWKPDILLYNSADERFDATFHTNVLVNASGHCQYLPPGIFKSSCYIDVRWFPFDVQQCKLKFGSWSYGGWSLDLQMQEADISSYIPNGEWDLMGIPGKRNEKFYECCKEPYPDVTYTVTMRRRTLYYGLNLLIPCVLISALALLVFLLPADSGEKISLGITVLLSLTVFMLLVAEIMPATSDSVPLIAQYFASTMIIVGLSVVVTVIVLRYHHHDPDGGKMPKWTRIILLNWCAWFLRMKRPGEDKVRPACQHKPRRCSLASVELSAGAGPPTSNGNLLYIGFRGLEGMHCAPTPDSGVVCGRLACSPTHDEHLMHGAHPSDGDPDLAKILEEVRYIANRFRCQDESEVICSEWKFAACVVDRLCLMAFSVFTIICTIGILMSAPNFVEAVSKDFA
Method in brief: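 Cortex membrane homogenates from 21-day-old rats in buffer A (Tris-HCl pH 7 with salts, PMSF). Compounds (10 pM-10 mM) preincubated 30 min at rt, then overnight at rt with 1 nM final [¹²⁵I]-α-bungarotoxin. Nonspecific: 1 μM unlabeled α-bungarotoxin. Filtration, γ counting. Ki fitted by LIGAND from three independent competition experiments; no inhibition up to 200 μM taken as Ki >100 μM.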

[3] = target: T1, Neuronal acetylcholine receptor; alpha4/beta2; experiment: Displacement of [3H]cytisine from alpha4beta2 nicotinic acetylcholine receptor in rat brain cortex membrane homogenates

SMILES | pKi [1] | pKi [2] | pKi [3]
CC(=O)CCN1C[C@@H]2C[C@H](C1)c1cccc(=O)n1C2 | 8.06 | 5.91 | 8.49
Cc1ccc(CCCN2C[C@@H]3C[C@H](C2)c2cccc(=O)n2C3)cc1 | 5.14 | < 4.30 | –
O=C(CCCN1C[C@@H]2C[C@H](C1)c1cccc(=O)n1C2)c1ccc(F)cc1 | 6.02 | < 4.30 | 6.17
NC(=O)CCN1C[C@@H]2C[C@H](C1)c1cccc(=O)n1C2 | 7.46 | 5.44 | –
CC(=O)CCCN1C[C@@H]2C[C@H](C1)c1cccc(=O)n1C2 | 6.12 | < 4.30 | –
O=c1cccc2n1C[C@H]1C[C@@H]2CN(Cc2cccnc2)C1 | 5.18 | < 4.00 | –
O=c1cccc2n1C[C@H]1C[C@@H]2CN(CCc2ccccc2)C1 | 7.55 | 4.60 | 7.11
O=c1cccc2n1C[C@H]1C[C@@H]2CN(CCc2ccccn2)C1 | 6.03 | < 4.00 | –
O=c1cccc2n1C[C@H]1C[C@@H]2CN(CCCCc2ccc(F)cc2)C1 | 4.89 | < 4.30 | –
O=c1cccc2n1C[C@H]1C[C@@H]2CN(CCCc2cccnc2)C1 | 6.13 | < 4.00 | –
O=c1cccc2n1C[C@H]1C[C@@H]2CN(CCCCc2ccccc2)C1 | 5.41 | – | 5.65
O=c1cccc2n1C[C@H]1C[C@@H]2CN(CCCc2ccccc2)C1 | 7.20 | 4.89 | 7.38
O=C(CN1C[C@@H]2C[C@H](C1)c1cccc(=O)n1C2)c1ccccc1 | 7.77 | 5.65 | –
O=C(CCN1C[C@@H]2C[C@H](C1)c1cccc(=O)n1C2)c1ccccc1 | 8.59 | 6.26 | 8.14
O=C(CCN1C[C@@H]2C[C@H](C1)c1cccc(=O)n1C2)c1ccc(F)cc1 | 8.28 | 6.36 | 7.89
Cc1ccc(CCN2C[C@@H]3C[C@H](C2)c2cccc(=O)n2C3)cc1 | 6.14 | < 4.30 | –
O=c1cccc2n1C[C@H]1C[C@@H]2CN(Cc2ccccc2)C1 | 6.07 | < 4.30 | 6.00
NC(=O)CN1C[C@@H]2C[C@H](C1)c1cccc(=O)n1C2 | 5.14 | < 4.30 | –
CCCCCN1C[C@@H]2C[C@H](C1)c1cccc(=O)n1C2 | 6.48 | 4.40 | 7.36
O=C(CCCN1C[C@@H]2C[C@H](C1)c1cccc(=O)n1C2)c1ccccc1 | 6.09 | < 4.30 | –
O=c1cccc2n1C[C@H]1C[C@@H]2CN(Cc2ccncc2)C1 | 6.17 | < 4.00 | –
O=c1cccc2n1C[C@H]1C[C@@H]2CN(Cc2ccc(F)cc2)C1 | 6.48 | 4.10 | 6.74
O=c1cccc2n1C[C@H]1C[C@@H]2CN(CCc2ccc(F)cc2)C1 | 5.89 | < 4.30 | –
O=c1cccc2n1C[C@H]1C[C@@H]2CN(CCc2ccncc2)C1 | 8.14 | 5.38 | –
O=c1cccc2n1C[C@H]1C[C@@H]2CN(CCCc2ccc(F)cc2)C1 | 5.30 | < 4.30 | 6.21
O=C(CN1C[C@@H]2C[C@H](C1)c1cccc(=O)n1C2)c1ccc(F)cc1 | 6.39 | – | 6.76
O=c1cccc2n1C[C@@H]1CNC[C@H]2C1 [CYTISINICLINE] | 9.32 | 6.48 | 9.47
